According to ChEMBL document CHEMBL5131404, “Lipophilic quinolone derivatives: Synthesis and in vitro antibacterial evaluation” (2022):
≈ marks a conversion by molar mass, not a printed value. Each block holds one compound with its values, some of them ahead of it.

Key:
Format in all cases: functional
[1] = tested on: Staphylococcus aureus; assay: Antibacterial activity against Staphylococcus aureus ATCC 29213
Summary of the method: (§1)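 Broth microdilution MIC following CLSI guidelines. Strains were grown on Mueller-Hinton agar beforehand. The MIC is the lowest compound concentration that inhibits bacterial growth, determined at least three times in independent experiments.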

[2] = tested on: Escherichia coli; assay: Antibacterial activity against Escherichia coli ATCC 35218; summary of the method: as §1
[3] = tested on: Neisseria gonorrhoeae; assay: Antibacterial activity against Neisseria gonorrhoeae ATCC 19424
Summary of the method: (§2)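 Agar dilution MIC. Strains were cultured on GC agar with 2% v/v Vitox and 1% haemoglobin. Suspensions of 10^5 CFU/mL were spotted in duplicate onto the same supplemented GC agar containing various compound concentrations, then incubated 24-48 h at 37°C in 5% CO2. The MIC is the lowest concentration inhibiting growth, from at least three independent experiments.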

[4] = tested on: Streptococcus pneumoniae; assay: Antibacterial activity against Streptococcus pneumoniae ATCC 49169; summary of the method: as §1
[5] = tested on: Acinetobacter baumannii; assay: Antibacterial activity against Acinetobacter baumannii 140; summary of the method: as §1
[6] = tested on: Staphylococcus aureus; assay: Antibacterial activity against methicillin-resistant Staphylococcus aureus 196
Summary of the method: (§3)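 Strains grown on Mueller-Hinton agar. MIC by broth microdilution following CLSI guidelines, taken as the lowest concentration inhibiting bacterial growth. Determined at least three times in independent experiments.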

[7] = tested on: Escherichia coli; assay: Antibacterial activity against Escherichia coli 202; summary of the method: as §1
[8] = tested on: Escherichia coli; assay: Antibacterial activity against Escherichia coli 203; summary of the method: as §1
[9] = tested on: Acinetobacter baumannii; assay: Antibacterial activity against Acinetobacter baumannii 139; summary of the method: as §1
[10] = tested on: Pseudomonas aeruginosa; assay: Antibacterial activity against Pseudomonas aeruginosa 143; summary of the method: as §1
[11] = tested on: Staphylococcus aureus; assay: Antibacterial activity against methicillin-resistant Staphylococcus aureus 197; summary of the method: as §3
[12] = tested on: Acinetobacter baumannii; assay: Antibacterial activity against Acinetobacter baumannii ATCC 19606; summary of the method: as §1
[13] = tested on: Pseudomonas aeruginosa; assay: Antibacterial activity against Pseudomonas aeruginosa 142; summary of the method: as §1
[14] = tested on: Pseudomonas aeruginosa; assay: Antibacterial activity against Pseudomonas aeruginosa ATCC 27853; summary of the method: as §1
[15] = tested on: Neisseria gonorrhoeae; assay: Antibacterial activity against Neisseria gonorrhoeae WHO C; summary of the method: as §2
[16] = tested on: Neisseria gonorrhoeae; assay: Antibacterial activity against Neisseria gonorrhoeae WHO G; summary of the method: as §2
[17] = tested on: Neisseria gonorrhoeae; assay: Antibacterial activity against Neisseria gonorrhoeae WHO Z; summary of the method: as §2
[18] = tested on: Neisseria gonorrhoeae; assay: Antibacterial activity against Neisseria gonorrhoeae WHO A; summary of the method: as §2
[19] = tested on: Neisseria gonorrhoeae; assay: Antibacterial activity against Neisseria gonorrhoeae WHO O; summary of the method: as §2
[20] = tested on: Neisseria gonorrhoeae; assay: Antibacterial activity against Neisseria gonorrhoeae WHO K; summary of the method: as §2
[21] = tested on: Neisseria gonorrhoeae; assay: Antibacterial activity against Neisseria gonorrhoeae WHO E; summary of the method: as §2
[22] = tested on: Neisseria gonorrhoeae; assay: Antibacterial activity against Neisseria gonorrhoeae Barla194; summary of the method: as §2
[23] = tested on: Neisseria gonorrhoeae; assay: Antibacterial activity against Neisseria gonorrhoeae WHO B; summary of the method: as §2
[24] = tested on: Neisseria gonorrhoeae; assay: Antibacterial activity against Neisseria gonorrhoeae WHO Q; summary of the method: as §2
[25] = tested on: Neisseria gonorrhoeae; assay: Antibacterial activity against Neisseria gonorrhoeae WHO M
Summary of the method: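 Agar dilution on GC agar base with 2% v/v Vitox and 1% haemoglobin containing graded compound concentrations. Suspensions at 10^5 CFU/mL spotted in duplicate. Incubation 24-48h, 37°C, 5% CO2. MIC taken as the lowest concentration inhibiting growth, determined at least three times in independent experiments.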

- MIC [1]: 1 µg/mL (≈ 2.05 µM)
- MIC [2]: ≥ 64 µg/mL
- MIC [3]: 1 µg/mL (≈ 2.05 µM)
- MIC [4]: 0.5 µg/mL (≈ 1.03 µM)
SMILES: CCCCCCCC(=O)N1CCN(c2c(F)cc3c(=O)c(C(=O)O)cn(C4CC4)c3c2OC)CC1

SMILES: CCCCCCCN1CCN(c2c(F)cc3c(=O)c(C(=O)O)cn(C4CC4)c3c2OC)CC1
- MIC [5]: 64 µg/mL (≈ 139 µM)
- MIC [1]: 1 µg/mL (≈ 2.18 µM)
- MIC [2]: 1 µg/mL (≈ 2.18 µM)
- MIC [3]: 0.25 µg/mL (≈ 0.544 µM)
- MIC [6]: 2 µg/mL (≈ 4.35 µM)
- MIC [7]: 2 µg/mL (≈ 4.35 µM)
- MIC [8]: > 64 µg/mL
- MIC [9]: 4 µg/mL (≈ 8.7 µM)
- MIC [4]: 4 µg/mL (≈ 8.7 µM)
- MIC [10]: > 64 µg/mL
- MIC [11]: 8 µg/mL (≈ 17.4 µM)
- MIC [12]: 8 µg/mL (≈ 17.4 µM)
- MIC [13]: > 64 µg/mL
- MIC [14]: 64 µg/mL (≈ 139 µM)

SMILES: O=C(O)c1cn(C2CC2)c2cc(N3CCNCC3)c(F)cc2c1=O [CIPROFLOXACIN]
- MIC [15]: 0.004 µg/mL (≈ 0.0121 µM)
- MIC [5]: > 32 µg/mL
- MIC [16]: 0.125 µg/mL (≈ 0.377 µM)
- MIC [17]: > 32 µg/mL
- MIC [1]: 0.25 µg/mL (≈ 0.754 µM)
- MIC [3]: 0.004 µg/mL (≈ 0.0121 µM)
- MIC [18]: 0.002 µg/mL (≈ 0.00604 µM)
- MIC [6]: > 32 µg/mL
- MIC [19]: 0.004 µg/mL (≈ 0.0121 µM)
- MIC [8]: > 32 µg/mL
- MIC [20]: ≥ 32 µg/mL
- MIC [21]: 0.002 µg/mL (≈ 0.00604 µM)
- MIC [9]: > 32 µg/mL
- MIC [22]: 32 µg/mL (≈ 96.6 µM)
- MIC [23]: 0.008 µg/mL (≈ 0.0241 µM)
- MIC [24]: 0.008 µg/mL (≈ 0.0241 µM)
- MIC [10]: > 32 µg/mL
- MIC [11]: > 32 µg/mL
- MIC [25]: 2 µg/mL (≈ 6.04 µM)
- MIC [12]: 0.5 µg/mL (≈ 1.51 µM)
- MIC [13]: > 32 µg/mL

SMILES: CCCCCCCCCCCCCCN1CCN(c2c(F)cc3c(=O)c(C(=O)O)cn(C4CC4)c3c2OC)CC1
- MIC [5]: ≥ 64 µg/mL
- MIC [1]: 32 µg/mL (≈ 57.4 µM)
- MIC [2]: 32 µg/mL (≈ 57.4 µM)
- MIC [3]: 0.12 µg/mL (≈ 0.215 µM)
- MIC [6]: > 64 µg/mL
- MIC [7]: 64 µg/mL (≈ 115 µM)
- MIC [8]: > 64 µg/mL
- MIC [9]: ≥ 64 µg/mL
- MIC [4]: 8 µg/mL (≈ 14.3 µM)
- MIC [10]: > 64 µg/mL
- MIC [11]: > 64 µg/mL
- MIC [12]: 64 µg/mL (≈ 115 µM)
- MIC [13]: > 64 µg/mL
- MIC [14]: > 64 µg/mL

SMILES: CCCCCCCCCCCCN1CCN(c2c(F)cc3c(=O)c(C(=O)O)cn(C4CC4)c3c2OC)CC1
- MIC [5]: 64 µg/mL (≈ 121 µM)
- MIC [1]: 32 µg/mL (≈ 60.4 µM)
- MIC [2]: 64 µg/mL (≈ 121 µM)
- MIC [3]: 0.12 µg/mL (≈ 0.227 µM)
- MIC [6]: ≥ 64 µg/mL
- MIC [7]: 32 µg/mL (≈ 60.4 µM)
- MIC [8]: > 64 µg/mL
- MIC [9]: ≥ 64 µg/mL
- MIC [4]: 4 µg/mL (≈ 7.55 µM)
- MIC [10]: > 64 µg/mL
- MIC [11]: ≥ 64 µg/mL
- MIC [12]: 64 µg/mL (≈ 121 µM)
- MIC [13]: > 64 µg/mL
- MIC [14]: > 64 µg/mL

SMILES: CCCCCCCCN1CCN(c2c(F)cc3c(=O)c(C(=O)O)cn(C4CC4)c3c2OC)CC1
- MIC [15]: 0.5 µg/mL (≈ 1.06 µM)
- MIC [5]: 64 µg/mL (≈ 135 µM)
- MIC [16]: 0.25 µg/mL (≈ 0.528 µM)
- MIC [17]: > 32 µg/mL
- MIC [1]: 4 µg/mL (≈ 8.45 µM)
- MIC [2]: ≥ 64 µg/mL
- MIC [3]: 0.25 µg/mL (≈ 0.528 µM)
- MIC [18]: 0.03 µg/mL (≈ 0.0633 µM)
- MIC [6]: 4 µg/mL (≈ 8.45 µM)
- MIC [7]: 2 µg/mL (≈ 4.22 µM)
- MIC [19]: 0.03 µg/mL (≈ 0.0633 µM)
- MIC [8]: > 64 µg/mL
- MIC [20]: 256 µg/mL (≈ 541 µM)
- MIC [21]: 0.03 µg/mL (≈ 0.0633 µM)
- MIC [9]: 16 µg/mL (≈ 33.8 µM)
- MIC [22]: 128 µg/mL (≈ 270 µM)
- MIC [23]: 0.12 µg/mL (≈ 0.253 µM)
- MIC [4]: 32 µg/mL (≈ 67.6 µM)
- MIC [24]: 0.5 µg/mL (≈ 1.06 µM)
- MIC [10]: > 64 µg/mL
- MIC [11]: 8 µg/mL (≈ 16.9 µM)
- MIC [25]: 16 µg/mL (≈ 33.8 µM)
- MIC [12]: 16 µg/mL (≈ 33.8 µM)
- MIC [13]: > 64 µg/mL
- MIC [14]: > 64 µg/mL
